Test results reported in ChEMBL document CHEMBL1123503, “Synthesis and biological activity of 3-amino-5-(3,5-diamino-6-chloropyrazin-2-yl)-1,2,4-oxadiazole: an amiloride prodrug” (1986).

Columns and labels:
Rattus norvegicus [1] = assay: Compound was evaluated for diuretic activity determined by the ability to induce electrolytic excretion (K+) at a time period of 0-24 hr for dose 3 mg/kg; assay type: functional, Urine
Summary of the method: (§1)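 Female Sprague-Dawley rats weighing 160-170 g were dosed orally at 3, 9, 27 or 81 mg/kg, housed three per cage, with three cages per dose. Urinary Na+, K+ and Cl- (mequiv × 100) and urine volume (mL) were measured over 0-5 h and 0-24 h after dosing. A placebo group was run alongside.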

Rattus norvegicus [2] = assay: Compound was evaluated for diuretic activity determined by the ability to induce electrolytic excretion (K+) at a time period of 0-24 hr for dose 81 mg/kg; assay type: functional, Urine; parameters: unit: mequiv × 100; summary of the method: as §1
Rattus norvegicus [3] = assay: Compound was evaluated for diuretic activity determined by the ability to induce electrolytic excretion (K+) at a time period of 0-24 hr for dose 9 mg/kg; assay type: functional, Urine; summary of the method: as §1
Rattus norvegicus [4] = assay: Compound was evaluated for diuretic activity determined by the ability to induce electrolytic excretion (K+) at a time period of 0-5 hr for dose 27 mg/kg; assay type: functional, Urine; summary of the method: as §1
Rattus norvegicus [5] = assay: Compound was evaluated for diuretic activity determined by the ability to induce electrolytic excretion (K+) at a time period of 0-5 hr for dose 3 mg/kg; assay type: functional, Urine; summary of the method: as §1
Rattus norvegicus [6] = assay: Compound was evaluated for diuretic activity determined by the ability to induce electrolytic excretion (K+) at a time period of 0-5 hr for dose 81 mg/kg; assay type: functional, Urine; summary of the method: as §1
Rattus norvegicus [7] = assay: Compound was evaluated for diuretic activity determined by the ability to induce electrolytic excretion (K+) at a time period of 0-5 hr for dose 9 mg/kg; assay type: functional, Urine; summary of the method: as §1
Rattus norvegicus [8] = assay: Compound was evaluated for diuretic activity determined by the ability to induce electrolytic excretion (Na+) at a time period of 0-24 hr for dose 27 mg/kg; assay type: functional, Urine; summary of the method: as §1
Rattus norvegicus [9] = assay: Compound was evaluated for diuretic activity determined by the ability to induce electrolytic excretion (Na+) at a time period of 0-24 hr for dose 3 mg/kg; assay type: functional, Urine; summary of the method: as §1
Rattus norvegicus [10] = assay: Compound was evaluated for diuretic activity determined by the ability to induce electrolytic excretion (Na+) at a time period of 0-24 hr for dose 81 mg/kg; assay type: functional, Urine; summary of the method: as §1
Rattus norvegicus [11] = assay: Compound was evaluated for diuretic activity determined by the ability to induce electrolytic excretion (Na+) at a time period of 0-24 hr for dose 9 mg/kg; assay type: functional, Urine; summary of the method: as §1
Rattus norvegicus [12] = assay: Compound was evaluated for diuretic activity determined by the ability to induce electrolytic excretion (Na+) at a time period of 0-5 hr for dose 27 mg/kg; assay type: functional, Urine; summary of the method: as §1
Rattus norvegicus [13] = assay: Compound was evaluated for diuretic activity determined by the ability to induce electrolytic excretion (Na+) at a time period of 0-5 hr for dose 3 mg/kg; assay type: functional, Urine; summary of the method: as §1
Rattus norvegicus [14] = assay: Compound was evaluated for diuretic activity determined by the ability to induce electrolytic excretion (Na+) at a time period of 0-5 hr for dose 81 mg/kg; assay type: functional, Urine; summary of the method: as §1
Rattus norvegicus [15] = assay: Compound was evaluated for diuretic activity determined by the ability to induce electrolytic excretion (Na+) at a time period of 0-5 hr for dose 9 mg/kg; assay type: functional, Urine; summary of the method: as §1
Rattus norvegicus [16] = assay: Urine volumes was determined at time period of 0-5 hours for dose 27 mg/kg; assay type: functional
Summary of the method: (§2)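 Female Sprague-Dawley rats (160-170 g) were dosed orally at 3-81 mg/kg, with a placebo group. Housing was three rats per cage and three cages per dose. Urinary Na+, K+ and Cl- (mequiv × 100) and urine volume were measured over 0-5 h and 0-24 h.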

Rattus norvegicus [17] = assay: Urine volumes was determined at time period of 0-5 hours for dose 9 mg/kg; assay type: functional; summary of the method: as §2
Rattus norvegicus [18] = assay: Compound was evaluated for diuretic activity determined by the ability to induce electrolytic excretion (Cl-) at a time period of 0-24 hr for dose 27 mg/kg; assay type: functional, Urine; summary of the method: as §1
Rattus norvegicus [19] = assay: Compound was evaluated for diuretic activity determined by the ability to induce electrolytic excretion (Cl-) at a time period of 0-24 hr for dose 3 mg/kg; assay type: functional, Urine; summary of the method: as §1
Rattus norvegicus [20] = assay: Compound was evaluated for diuretic activity determined by the ability to induce electrolytic excretion (Cl-) at a time period of 0-24 hr for dose 81 mg/kg; assay type: functional, Urine; summary of the method: as §1
Rattus norvegicus [21] = assay: Compound was evaluated for diuretic activity determined by the ability to induce electrolytic excretion (Cl-) at a time period of 0-24 hr for dose 9 mg/kg; assay type: functional, Urine; summary of the method: as §1
Rattus norvegicus [22] = assay: Compound was evaluated for diuretic activity determined by the ability to induce electrolytic excretion (Cl-) at a time period of 0-5 hr for dose 3 mg/kg; assay type: functional, Urine; summary of the method: as §1
Rattus norvegicus [23] = assay: Compound was evaluated for diuretic activity determined by the ability to induce electrolytic excretion (Cl-) at a time period of 0-5 hr for dose 81 mg/kg; assay type: functional, Urine; summary of the method: as §1
Rattus norvegicus [24] = assay: Compound was evaluated for diuretic activity determined by the ability to induce electrolytic excretion (Cl-) at a time period of 0-5 hr for dose 9 mg/kg; assay type: functional, Urine; summary of the method: as §1
Rattus norvegicus [25] = assay: Compound was evaluated for diuretic activity determined by the ability to induce electrolytic excretion (K+) at a time period of 0-24 hr for dose 27 mg/kg; assay type: functional, Urine; summary of the method: as §1
Rattus norvegicus [26] = assay: Urine volumes was determined in Sprague-Dawley rats was determined at time period of 0-5 hours at 9 mg/kg; assay type: functional; summary of the method: as §1
Rattus norvegicus [27] = assay: Urine volumes in Sprague-Dawley rats was determined at time period of 0-5 hours at 3 mg/kg; assay type: functional; summary of the method: as §1
Rattus norvegicus [28] = assay: Urine volumes in Sprague-Dawley rats was determined at time period of 0-5 hours at 81 mg/kg; assay type: functional; summary of the method: as §1
Rattus norvegicus [29] = assay: Urine volumes in Sprague-Dawley rats was determined at time period of 0-5 hours at 27 mg/kg; assay type: functional; summary of the method: as §1
Rattus norvegicus [30] = assay: Compound was evaluated for diuretic activity determined by the ability to induce electrolytic excretion (Cl-) at a time period of 0-5 hr for dose 27 mg/kg; assay type: functional, Urine; summary of the method: as §1
Canis familiaris [31] = assay: Diuretic activity in mongrel dog was determined by the ability to induce electrolytic excretion (K+) at a time period of 0-5 hr after administration of 5 mg/kg dose.
Canis familiaris [32] = assay: Diuretic activity in mongrel dog was determined by the ability to induce electrolytic excretion (Na+) at a time period of 0-5 hr after administration of 5 mg/kg dose.
Canis familiaris [33] = assay: Diuretic activity in mongrel dog was determined by the ability of compound to induce electrolytic excretion (CL-) at a time period of 0-5 hr after administration of 5 mg/kg dose.

Compound: CN(C)c1nc(N)c(-c2nc(N)no2)nc1Cl
- Diuretic effect (Rattus norvegicus [1]): 97
- Diuretic effect (Rattus norvegicus [2]): 53
- Diuretic effect (Rattus norvegicus [3]): 83
- Diuretic effect (Rattus norvegicus [4]): 1
- Diuretic effect (Rattus norvegicus [5]): 2
- Diuretic effect (Rattus norvegicus [6]): 1
- Diuretic effect (Rattus norvegicus [7]): 2
- Diuretic effect (Rattus norvegicus [8]): 341
- Diuretic effect (Rattus norvegicus [9]): 202
- Diuretic effect (Rattus norvegicus [10]): 352
- Diuretic effect (Rattus norvegicus [11]): 258
- Diuretic effect (Rattus norvegicus [12]): 107
- Diuretic effect (Rattus norvegicus [13]): 64
- Diuretic effect (Rattus norvegicus [14]): 108
- Diuretic effect (Rattus norvegicus [15]): 88
- Diuretic effect (Rattus norvegicus [16]): 0.6
- Diuretic effect (Rattus norvegicus [17]): 7.2
- Diuretic effect (Rattus norvegicus [18]): 270
- Diuretic effect (Rattus norvegicus [19]): 170
- Diuretic effect (Rattus norvegicus [20]): 267
- Diuretic effect (Rattus norvegicus [21]): 200
- Diuretic effect (Rattus norvegicus [22]): 40
- Diuretic effect (Rattus norvegicus [23]): 57
- Diuretic effect (Rattus norvegicus [24]): 48
- Diuretic effect (Rattus norvegicus [25]): 82
- Urine volume (Rattus norvegicus [26]): 32 mL
- Urine volume (Rattus norvegicus [27]): 28 mL
- Urine volume (Rattus norvegicus [28]): 30 mL
- Urine volume (Rattus norvegicus [29]): 31 mL
- Diuretic effect (Rattus norvegicus [30]): 63
- Diuretic effect (Canis familiaris [31]): 0.6
- Diuretic effect (Canis familiaris [32]): 7.2
- Diuretic effect (Canis familiaris [33]): 3
